The target of test [1] is GABA-A receptor; anion channel. On the set-up: species or system Bos taurus.
In test [2] the target is GABA-A receptor; anion channel (Homo sapiens) (UniProt P14867+P47870+P18507+P28472+P48169+Q99928+Q9UN88+P34903+O00591+O14764+Q8N1C3+P18505+P78334+P47869+P31644+Q16445). Put plainly: Percent inhibition [3H]Ro-151788 binding to Benzodiazepine receptor from bovine brain membrane at 10 uM. The settings on record: Bos taurus, target entry is the homologue from another species.

In test [3] the test system is Mus musculus. Put plainly: Percent anticonvulsant activity against pentylenetetrazole (PTZ)-induced attacks at 3 mg/kg peroral dose. The settings on record: route oral. Format: functional. The gist of the method:
(§1)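 Male CD-1 mice dosed po in 1% carboxymethylcellulose, 30 min before PTZ (90 mg/kg sc, in 0.9% saline). Occurrence of clonic generalized convulsions noted over 30 min; χ² analysis vs control mice.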

The test system of test [4] is Mus musculus. Put plainly: Motor coordination of mouse as number of falls in 30 sec was reported after 3 mg/kg peroral dose using rotarod test. It is filed as functional. The settings on record: route oral. The gist of the method:
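Male CD-1 mice dosed po (suspension in 1% carboxymethylcellulose, 10 mL/kg). Rota rod turning at 24 rpm; falls from the rod counted over 30 s, 25 min after drug administration.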

Test [5] deals with Mus musculus. Nature of the test: Anxiolytic activity in mice using light-dark box and % time spent in light was reported at 10 mg/kg peroral dose. It is filed as functional. The following applies: route oral. Summed up:
(§2)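 Male CD-1 mice (22–24 g) given drug po in 1% carboxymethylcellulose (10 mL/kg). Each mouse placed in the centre of the lighted area facing away from the dark compartment and allowed to explore for 5 min; time spent in the illuminated side and number of transfers between compartments recorded. Tests run between 10:00 and 15:00.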

In test [6] the test system is Mus musculus. Put plainly: Anxiolytic activity in mice using light-dark box and no. of transfers between compartments were reported at 10 mg/kg peroral dose. Format: functional. The following applies: route oral. The gist of the method:
as §2

The subject of test [7] is Mus musculus. Nature of the test: Percent anticonvulsant activity against pentylenetetrazole (PTZ)-induced attacks at 10 mg/kg peroral dose. It is filed as functional. The following applies: route oral. The gist of the method:
as §1

The subject of test [8] is Mus musculus. Put plainly: Motor coordination of mouse as number of falls in 30 sec was reported after 10 mg/kg peroral dose using rotarod test. Format: functional. The settings on record: route oral. Summed up: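 Male CD-1 mice are dosed po in 1% CMC (flumazenil ip). Falls from a rota rod turning at 24 rpm are counted over 30 s, 25 min after drug administration, and compared with vehicle-treated mice. Means ± SEM.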
For orientation: Falling from the rotarod earlier than controls is read as motor impairment.

Test [9] deals with Mus musculus. Nature of the test: Anxiolytic activity in mice using light-dark box and no. of transfers between compartments were reported at 100 mg/kg peroral dose. Format: functional. The following applies: route oral. The gist of the method:
as §2

Test [10] concerns Mus musculus. Put plainly: Anxiolytic activity in mice using light-dark box and % time spent in light was reported at 100 mg/kg peroral dose. Format: functional. The following applies: route oral. Summed up: as §2

As for `CC(C)OC(=O)c1cnn2c1n[n+]([O-])c1ccc(Cl)cc12`, the Ki in test [1] was determined as 272 nM. Further, in test [2], the inhibition came out at 97%.
`CN1C(=O)CN=C(c2ccccc2)c2cc(Cl)ccc21.O=C(OCc1cccs1)c1cnn2c1n[n+]([O-])c1ccc(Cl)cc12` gave an Activity in the test on Mus musculus [3] of 50%. In the test with Mus musculus [4], this molecule registered a No. of falls of 0.3.
For `CC(OC(=O)c1cnn2c1n[n+]([O-])c1ccc(Cl)cc12)c1ccccc1` (stereo not drawn), the inhibitory constant (Ki) in [1] worked out at 138 nM. The same molecule yielded an inhibition in [2] of 95%.
On the same counts, the results for `O=C(OCC1CCOC1)c1cnn2c1n[n+]([O-])c1ccc(Cl)cc12` (stereo not drawn) are 680 nM and 85%.
Molecule `O=C(Cc1cnn2c1n[n+]([O-])c1ccc(Cl)cc12)OCc1cccs1` showed an inhibition in test [2] of 35%.
Still for that read-out and setting: the result for `O=C(OCc1ccco1)c1cnn2c1n[n+]([O-])c1ccc(Cl)cc12` reads 100%.
Consider `O=C(OCc1cccs1)c1cnn2c1nnc1ccc(Cl)cc12`, for which the affinity in test [1] corresponds to a Ki of 6.26 nM. For the same molecule, the inhibition in test [2] is 96%.
`COc1ccccc1COC(=O)Cc1cnn2c1n[n+]([O-])c1ccc(Cl)cc12`: the inhibition in [2] came to 50%.
Same read-out and setting: the result for `O=C(Cc1cnn2c1n[n+]([O-])c1ccc(Cl)cc12)OCc1ccsc1` reads 45%.
As for `CN1C(=O)CN=C(c2ccccc2)c2cc(Cl)ccc21.O=C(OCc1ccsc1)c1cnn2c1n[n+]([O-])c1ccc(Cl)cc12`, the results for the Activity in the test on Mus musculus [5] and in the test with Mus musculus [7] were 149.16% and 100%, respectively. This molecule gave a No. of transfers with Mus musculus [6] of 27.9. This molecule also gave a No. of falls in the test on Mus musculus [8] of 0.55.
As for `O=C(Cc1cnn2c1n[n+]([O-])c1ccc(Cl)cc12)Oc1ccccc1`, the inhibition in test [2] worked out at 79%.
The same measure, in the same setting: the result for `O=C(Cc1cnn2c1n[n+]([O-])c1ccc(Cl)cc12)OCc1ccccc1` reads 32%; that for `Cc1ccccc1OC(=O)CC1C=NN2c3cc(Cl)ccc3[N+]([O-])=NC12` (stereo not drawn), 70%.
Molecule `COc1ccccc1OC(=O)CC1C=NN2c3cc(Cl)ccc3[N+]([O-])=NC12` (stereo not drawn) showed an inhibitory constant (Ki) in [1] of 171 nM. The same molecule displayed an inhibition in test [2] of 88%.
Consider `O=C(OCc1ccoc1)c1cnn2c1n[n+]([O-])c1ccc(Cl)cc12`, for which the inhibition in test [2] is 96%.
Consider `CN1C(=O)CN=C(c2ccccc2)c2cc(Cl)ccc21.O=C(OCc1ccco1)c1cnn2c1n[n+]([O-])c1ccc(Cl)cc12`, for which the values for the Activity with Mus musculus [5] and in the test with Mus musculus [7] were 142.02% and 88.9%, respectively. This molecule also showed a No. of transfers in the test on Mus musculus [6] of 27.1. In the test with Mus musculus [8], this molecule gave a No. of falls of 1.55.
As to `CN1C(=O)CN=C(c2ccccc2)c2cc(Cl)ccc21.O=C(OCc1ccoc1)c1cnn2c1n[n+]([O-])c1ccc(Cl)cc12`, the Activity with Mus musculus [7] was found to be 88.9%. For the same molecule, the No. of falls with Mus musculus [8] was 0.44.
`CCOC(=O)Cc1cnn2c1n[n+]([O-])c1ccc(Cl)cc12`: the inhibition in test [2] was determined as 53%.
On to `COc1ccccc1COC(=O)C1C=NN2c3cc(Cl)ccc3[N+]([O-])=NC12` (stereo not drawn), for which the Ki in [1] was 1 nM. In [2], this molecule returned an inhibition of 100%.
On the same counts, the results for `O=C(OCc1ccncc1)c1cnn2c1n[n+]([O-])c1ccc(Cl)cc12` are 44 nM and 100%.
On to `O=C(OCc1ccsc1)c1cnn2c1n[n+]([O-])c1ccc(Cl)cc12`, for which the inhibition in test [2] came to 97%.
On the same count and under the same terms, to `O=C(OCc1cccs1)c1cnn2c1n[n+]([O-])c1ccc(Cl)cc12` belongs 93%.
For the molecule `CCOC(=O)c1ncn2c1CN(C)C(=O)c1cc(F)ccc1-2.O=C(OCc1cccs1)c1cnn2c1n[n+]([O-])c1ccc(Cl)cc12`, the No. of transfers with Mus musculus [9] is 23. In addition, in the test on Mus musculus [10], the Activity was determined as 124.08%.
Take `O=C(CC1C=NN2c3cc(Cl)ccc3[N+]([O-])=NC12)Oc1ccccc1Cl` (stereo not drawn): in test [1], the affinity corresponds to a Ki of 489 nM. Besides, the inhibition in [2] is 87%.
In the same order, the values of `COc1ccccc1COC(=O)c1cnn2c1nnc1ccc(Cl)cc12` are 1.7 nM and 97%.

The term Ki denotes a dissociation constant, usually derived from enzyme kinetics or from competition with a known ligand. A high value points to weaker binding. A word on the inhibition: it is the percentage by which the read-out fell short of the control. A low value points to little suppression.

Values taken from ChEMBL document CHEMBL1135690, “Benzodiazepine receptor ligands. 7. Synthesis and pharmacological evaluation of new 3-esters of the 8-chloropyrazolo[5,1-c][1,2,4]benzotriazine 5-oxide. 3-(2-Thienylmethoxycarbonyl) derivative: an anxioselective agent in rodents” (J Med Chem, 2002).
